From ChEMBL document CHEMBL3351244, “Structure based design of novel 6,5 heterobicyclic mitogen-activated protein kinase kinase (MEK) inhibitors leading to the discovery of imidazo[1,5-a] pyrazine G-479” (Bioorg Med Chem Lett, 2014)
Values after ≈ are worked out from the molar mass of the structure shown.

Columns and labels:
[1] = target: T1, Cytochrome P450 1A2 (Homo sapiens, UniProt P05177); assay: Inhibition of CYP1A2 (unknown origin); type: ADME
T1 sequence (P05177 whole entry): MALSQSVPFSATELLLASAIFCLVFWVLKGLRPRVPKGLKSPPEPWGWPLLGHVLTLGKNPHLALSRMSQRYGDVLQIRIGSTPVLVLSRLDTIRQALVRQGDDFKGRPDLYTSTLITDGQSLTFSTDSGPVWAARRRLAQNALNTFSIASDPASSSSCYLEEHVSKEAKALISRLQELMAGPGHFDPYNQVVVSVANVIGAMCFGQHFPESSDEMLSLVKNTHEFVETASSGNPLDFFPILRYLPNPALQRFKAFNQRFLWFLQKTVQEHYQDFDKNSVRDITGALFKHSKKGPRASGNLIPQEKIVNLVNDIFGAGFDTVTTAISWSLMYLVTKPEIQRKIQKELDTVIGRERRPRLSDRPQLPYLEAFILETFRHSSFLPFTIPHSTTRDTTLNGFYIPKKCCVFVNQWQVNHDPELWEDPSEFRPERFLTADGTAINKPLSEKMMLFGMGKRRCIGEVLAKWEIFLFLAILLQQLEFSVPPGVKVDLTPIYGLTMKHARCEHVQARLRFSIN

[2] = Hepatic clearance in dog liver microsomes; type: ADME, Canis lupus familiaris
Procedure, shortened: (§1)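 Compounds incubated with liver microsomes from human, rat, mouse, dog and cynomolgus monkey to assess comparative metabolic stability; clearance expressed in mL/min/kg, with stable/moderate/labile designations assigned by set ranges.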

[3] = (§2) Permeability from apical to basolateral side in MDCK cells; type: ADME, cell-based, Canis lupus familiaris; conditions: dog, read-out: permeability
[4] = Hepatic clearance in human liver microsomes; type: ADME; procedure, shortened: as §1
[5] = target: Cytochrome P450 2C19 (Homo sapiens, UniProt P33261); assay: Inhibition of CYP2C19 (unknown origin); type: ADME
Chain of Cytochrome P450 2C19 (P33261 whole entry): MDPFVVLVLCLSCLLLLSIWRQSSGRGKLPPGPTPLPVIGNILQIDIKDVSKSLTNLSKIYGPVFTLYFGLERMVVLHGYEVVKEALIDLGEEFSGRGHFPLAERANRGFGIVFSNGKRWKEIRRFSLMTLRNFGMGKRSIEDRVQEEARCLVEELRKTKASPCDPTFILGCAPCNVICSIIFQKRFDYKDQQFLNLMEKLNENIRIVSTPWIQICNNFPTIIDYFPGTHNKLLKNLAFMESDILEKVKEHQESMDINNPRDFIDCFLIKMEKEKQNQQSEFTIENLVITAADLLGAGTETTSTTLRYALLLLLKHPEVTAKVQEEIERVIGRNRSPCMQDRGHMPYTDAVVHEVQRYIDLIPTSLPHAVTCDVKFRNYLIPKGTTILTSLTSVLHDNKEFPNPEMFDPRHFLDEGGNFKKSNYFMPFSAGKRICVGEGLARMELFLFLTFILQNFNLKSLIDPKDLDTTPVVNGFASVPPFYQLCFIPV

[6] = test system: Plasma; assay: Stability in rat plasma at 5 mg/kg, po; type: ADME, organism-based; set-up: dose 5 mg/kg, route oral; conditions: in vivo
[7] = Total clearance in rat at 1 mg/kg, iv or 5 mg/kg, po; type: ADME, organism-based; conditions: in vivo
[8] = Protein binding in rat plasma; type: ADME, cell-free; conditions: read-out: PPB (converted)
[9] = Dissociation constant, pKa of the compound by Sirius based assay; type: physicochemical
[10] = Volume of distribution at steady state in rat at 1 mg/kg, iv or 5 mg/kg, po; type: ADME, organism-based; conditions: in vivo, read-out: Vdss
[11] = Antiproliferative activity against human HCT116 cells assessed as inhibition of cell proliferation after 72 hrs; type: functional, cell-based; conditions: HCT-116, 72 h
Procedure, shortened: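 Cell proliferation measured after 72 h exposure in HCT116 and A375 cells; IC₅₀ reported.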

[12] = Hepatic clearance in cynomolgus monkey liver microsomes; type: ADME, Macaca fascicularis; procedure, shortened: as §1
[13] = Protein binding in human plasma; type: ADME, cell-free; conditions: read-out: PPB (converted)
[14] = target: T2, Cytochrome P450 3A4 (Homo sapiens, UniProt P08684); assay: Inhibition of CYP3A4 (unknown origin) using testosterone substrate; type: ADME
T2 sequence (P08684 whole entry): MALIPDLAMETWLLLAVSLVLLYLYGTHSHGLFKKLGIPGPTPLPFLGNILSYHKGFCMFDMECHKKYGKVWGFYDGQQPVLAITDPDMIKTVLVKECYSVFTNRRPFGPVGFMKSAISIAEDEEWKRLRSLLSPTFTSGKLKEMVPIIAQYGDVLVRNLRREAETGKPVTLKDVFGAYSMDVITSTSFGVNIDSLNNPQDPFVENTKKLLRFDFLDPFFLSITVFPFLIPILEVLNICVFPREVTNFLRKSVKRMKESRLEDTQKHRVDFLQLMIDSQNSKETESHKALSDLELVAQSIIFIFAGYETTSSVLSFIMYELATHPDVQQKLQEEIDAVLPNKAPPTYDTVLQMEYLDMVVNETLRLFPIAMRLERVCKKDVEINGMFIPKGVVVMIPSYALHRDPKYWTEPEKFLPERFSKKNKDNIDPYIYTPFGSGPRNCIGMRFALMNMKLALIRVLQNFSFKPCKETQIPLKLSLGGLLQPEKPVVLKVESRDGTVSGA

[15] = test system: A-375; assay: cells; conditions: Homo sapiens, A-375, 72 h
[16] = Half life in rat at 1 mg/kg, iv or 5 mg/kg, po; type: ADME, organism-based; conditions: in vivo
[17] = Hepatic clearance in rat liver microsomes; type: ADME; procedure, shortened: as §1
[18] = Protein binding in mouse plasma; type: ADME, cell-free; conditions: read-out: PPB (converted)
[19] = test system: Plasma; assay: Drug metabolism rat plasma assessed as metabolite formation at 5 mg/kg, po; type: ADME, organism-based; set-up: dose 5 mg/kg, route oral; conditions: in vivo
[20] = target: Cytochrome P450 2D6 (Homo sapiens, UniProt P10635); assay: Inhibition of CYP2D6 (unknown origin); type: ADME
Chain of Cytochrome P450 2D6 (P10635 whole entry): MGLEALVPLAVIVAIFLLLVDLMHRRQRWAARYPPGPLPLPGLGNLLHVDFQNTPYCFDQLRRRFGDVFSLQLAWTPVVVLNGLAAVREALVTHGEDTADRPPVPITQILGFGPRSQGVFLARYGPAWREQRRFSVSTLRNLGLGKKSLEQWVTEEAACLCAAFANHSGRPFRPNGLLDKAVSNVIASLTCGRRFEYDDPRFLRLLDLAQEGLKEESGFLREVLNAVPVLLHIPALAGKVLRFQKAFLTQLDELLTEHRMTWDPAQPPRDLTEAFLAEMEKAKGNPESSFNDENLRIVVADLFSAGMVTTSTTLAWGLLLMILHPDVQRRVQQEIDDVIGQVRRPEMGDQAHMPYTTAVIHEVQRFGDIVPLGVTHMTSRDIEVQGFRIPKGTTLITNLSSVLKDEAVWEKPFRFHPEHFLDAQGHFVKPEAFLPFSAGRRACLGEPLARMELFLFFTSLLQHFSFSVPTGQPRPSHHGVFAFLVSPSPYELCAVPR

[21] = test system: Rattus norvegicus; assay: Dose normalized AUC in rat at 5 mg/kg, po; type: ADME, organism-based; set-up: dose 5 mg/kg, route oral; conditions: in vivo
[22] = target: T2, Cytochrome P450 3A4; assay: Inhibition of CYP3A4 (unknown origin) using midazolam substrate; type: ADME
[23] = test system: Rattus norvegicus; assay: Free clearance in rat at 1 mg/kg, iv or 5 mg/kg, po; type: ADME, organism-based; conditions: in vivo
[24] = (§3) Efflux ratio in MDCK cells; type: ADME, cell-based, Canis lupus familiaris; conditions: dog
Procedure, shortened: (§4)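 Efflux ratio derived as B–A permeability divided by A–B permeability across MDCK cell monolayers. Apparent permeabilities were measured in both directions and expressed in 10^-6 cm/s.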

[25] = Lipophilicity, logD of the compound at pH 7.4; type: physicochemical; conditions: buffer
[26] = Oral bioavailability in rat at 5 mg/kg; type: ADME, organism-based; conditions: in vivo
[27] = target: Voltage-gated inwardly rectifying potassium channel KCNH2 (Homo sapiens, UniProt Q12809); assay: Inhibition of human ERG by patch clamp assay
Chain of Voltage-gated inwardly rectifying potassium channel KCNH2 (Q12809 whole entry): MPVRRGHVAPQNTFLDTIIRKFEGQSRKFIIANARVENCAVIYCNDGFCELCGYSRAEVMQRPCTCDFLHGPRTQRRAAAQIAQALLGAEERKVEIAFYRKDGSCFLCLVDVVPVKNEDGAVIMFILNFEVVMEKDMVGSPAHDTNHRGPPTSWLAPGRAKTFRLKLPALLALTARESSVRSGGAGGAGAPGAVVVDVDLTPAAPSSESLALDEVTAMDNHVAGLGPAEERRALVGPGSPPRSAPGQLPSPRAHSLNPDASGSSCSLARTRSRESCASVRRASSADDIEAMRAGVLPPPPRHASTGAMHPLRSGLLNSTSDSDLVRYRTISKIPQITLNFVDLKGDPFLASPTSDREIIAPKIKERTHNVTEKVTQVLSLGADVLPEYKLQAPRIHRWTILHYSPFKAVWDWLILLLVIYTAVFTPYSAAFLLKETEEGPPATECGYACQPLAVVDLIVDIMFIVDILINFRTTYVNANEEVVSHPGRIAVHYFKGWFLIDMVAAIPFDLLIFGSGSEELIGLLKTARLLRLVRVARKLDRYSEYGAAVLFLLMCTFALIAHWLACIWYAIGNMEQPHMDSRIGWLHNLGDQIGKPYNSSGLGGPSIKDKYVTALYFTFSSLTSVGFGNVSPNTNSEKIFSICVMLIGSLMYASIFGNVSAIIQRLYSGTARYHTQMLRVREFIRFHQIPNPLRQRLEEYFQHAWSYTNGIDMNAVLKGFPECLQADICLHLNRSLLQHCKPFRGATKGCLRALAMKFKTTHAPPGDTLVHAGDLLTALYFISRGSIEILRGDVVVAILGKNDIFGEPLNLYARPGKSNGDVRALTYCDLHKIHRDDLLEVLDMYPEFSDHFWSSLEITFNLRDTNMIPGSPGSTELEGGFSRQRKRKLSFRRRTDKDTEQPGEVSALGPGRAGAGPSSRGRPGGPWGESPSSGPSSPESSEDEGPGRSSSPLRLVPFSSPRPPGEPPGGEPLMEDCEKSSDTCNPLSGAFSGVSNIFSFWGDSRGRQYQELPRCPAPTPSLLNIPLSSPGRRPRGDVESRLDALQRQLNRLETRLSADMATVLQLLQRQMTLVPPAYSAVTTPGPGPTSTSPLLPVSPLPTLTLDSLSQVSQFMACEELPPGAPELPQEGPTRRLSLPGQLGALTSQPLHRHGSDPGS

[28] = Hepatic clearance in mouse liver microsomes; type: ADME; procedure, shortened: as §1
[29] = (§5) Permeability from basolateral to apical side in MDCK cells; type: ADME, cell-based, Canis lupus familiaris; conditions: dog, read-out: permeability
[30] = Thermodynamic solubility of the compound at pH 6.5; type: physicochemical; conditions: buffer, read-out: Therm_solubility
[31] = target: Cytochrome P450 2C9 (Homo sapiens, UniProt P11712); assay: Inhibition of CYP2C9 (unknown origin); type: ADME
Chain of Cytochrome P450 2C9 (P11712 whole entry): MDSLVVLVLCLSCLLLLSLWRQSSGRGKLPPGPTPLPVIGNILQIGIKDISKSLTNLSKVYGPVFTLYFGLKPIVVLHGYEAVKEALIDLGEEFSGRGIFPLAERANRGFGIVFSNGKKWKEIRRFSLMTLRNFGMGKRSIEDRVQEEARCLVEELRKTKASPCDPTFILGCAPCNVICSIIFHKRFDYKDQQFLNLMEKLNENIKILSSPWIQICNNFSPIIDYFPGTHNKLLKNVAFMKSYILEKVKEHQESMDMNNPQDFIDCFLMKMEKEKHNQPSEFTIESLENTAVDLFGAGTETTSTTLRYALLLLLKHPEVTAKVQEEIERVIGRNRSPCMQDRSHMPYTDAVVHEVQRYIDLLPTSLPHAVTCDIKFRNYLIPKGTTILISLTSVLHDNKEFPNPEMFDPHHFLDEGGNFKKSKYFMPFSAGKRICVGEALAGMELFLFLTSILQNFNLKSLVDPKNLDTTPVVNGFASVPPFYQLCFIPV

[32] = test system: MDCK; assay: as §2; type: ADME, cell-based, Canis lupus familiaris; conditions: dog
[33] = test system: MDCK; assay: as §3; type: ADME, cell-based, Canis lupus familiaris; conditions: dog; procedure, shortened: as §4
[34] = test system: MDCK; assay: as §5; type: ADME, cell-based, Canis lupus familiaris; conditions: dog
[35] = AUC in rat at 1 mg/kg, iv or 5 mg/kg, po; type: ADME, organism-based; conditions: plasma
[36] = target: Dual specificity mitogen-activated protein kinase kinase 1 (Homo sapiens, UniProt Q02750); assay: Inhibition of MEK1 (unknown origin) by HTRF assay
Chain of Dual specificity mitogen-activated protein kinase kinase 1 (Q02750 whole entry): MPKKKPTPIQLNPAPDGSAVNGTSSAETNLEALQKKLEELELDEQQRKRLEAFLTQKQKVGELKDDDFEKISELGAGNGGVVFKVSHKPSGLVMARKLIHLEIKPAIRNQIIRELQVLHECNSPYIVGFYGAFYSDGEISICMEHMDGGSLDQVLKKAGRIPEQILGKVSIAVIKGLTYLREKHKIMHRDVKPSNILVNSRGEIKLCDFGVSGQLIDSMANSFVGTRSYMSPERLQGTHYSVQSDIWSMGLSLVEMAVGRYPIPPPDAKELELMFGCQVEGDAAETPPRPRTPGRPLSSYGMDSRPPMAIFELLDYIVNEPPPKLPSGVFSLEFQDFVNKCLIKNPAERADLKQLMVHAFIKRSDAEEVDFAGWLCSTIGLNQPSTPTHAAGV

Structure (SMILES) | IC50 [1] | CLhep predicted [4] | IC50 [5] | clearance [7] | fraction unbound [8] | EC50 [11] | fraction unbound [13] | IC50 [14] | EC50 [15] | CLhep predicted [17] | fraction unbound [18] | IC50 [20] | AUC/dose [21] | IC50 [22] | CL free [23] | logD [25] | bioavailability [26] | CLhep predicted [28] | solubility thermodynamic [30] | IC50 [31] | also measured
O=C(NOCCO)c1ccc2cncn2c1Nc1ccc(I)cc1F [GDC-0623] | > 10 µM | 14 mL/min/kg | > 10 µM | 13.2 mL/min/kg | 0.01 | 0.051 µM | 0.005 | > 10 µM | 0.004 µM | 38 mL/min/kg | 0.06 | > 10 µM | 20 µM·h | > 10 µM | 1320 mL/min/kg | 2.1 | 100% | 64 mL/min/kg | 41 µg/mL (≈ 89.9 µM) | > 10 µM | CLhep predicted [2]: 12 mL/min/kg; Papp A→B [3]: 6.2 ×10⁻⁶ cm/s; Stability [6]: 82%; pKa [9]: 4.3; Vd [10]: 0.5 L/kg; CLhep predicted [12]: 30 mL/min/kg; half-life [16]: 1.7 h; Drug metabolism [19]: metabolite_detected; efflux ratio [24]: 2.6; IC50 [27]: 4.4 µM; Papp B→A [29]: 16.5 ×10⁻⁶ cm/s
C[C@H](CO)CONC(=O)c1ncc2cncn2c1Nc1ccc(I)cc1F | – | 8 mL/min/kg | – | 12 mL/min/kg | 0.13 | 0.107 µM | 0.14 | – | 0.007 µM | 19 mL/min/kg | 0.13 | – | 9.2 µM·h | – | 92 mL/min/kg | – | 65% | 29 mL/min/kg | 12 µg/mL (≈ 24.7 µM) | – | permeability [32]: 7.9 ×10⁻⁶ cm/s; Ratio [33]: 1.3; IC50 [27]: 14 µM; permeability [34]: 8.7 ×10⁻⁶ cm/s
C[C@H](O)CONC(=O)c1ncc2cncn2c1Nc1ccc(I)cc1F | – | 10 mL/min/kg | – | 44 mL/min/kg | 0.055 | 0.052 µM | 0.1 | – | 0.005 µM | 44 mL/min/kg | 0.09 | – | 0.61 µM·h | – | 800 mL/min/kg | – | 15% | 56 mL/min/kg | 48 µg/mL (≈ 102 µM) | – | –
O=C(NOCCO)c1ncc2cncn2c1Nc1ccc(I)cc1F | – | 11 mL/min/kg | – | 48 mL/min/kg | 0.08 | 0.12 µM | 0.09 | – | 0.008 µM | 41 mL/min/kg | 0.11 | – | 1.48 µM·h | – | 600 mL/min/kg | 2.1 | 38% | 54 mL/min/kg | 150 µg/mL (≈ 328 µM) | – | Papp A→B [3]: 19.7 ×10⁻⁶ cm/s; pKa [9]: 2.03; efflux ratio [24]: 0.7; IC50 [27]: 3.3 µM; Papp B→A [29]: 14 ×10⁻⁶ cm/s
O=C(NOCCO)c1cc(F)c2cncn2c1Nc1ccc(I)cc1F | – | – | – | 3.3 mL/min/kg | 0.03 | 0.14 µM | – | – | – | – | – | – | 41 µM·h | – | 55 mL/min/kg | – | – | – | – | 1.2 µM | half-life [16]: 3.6 h
O=C(NOCCO)c1ccn2cncc2c1Nc1ccc(I)cc1F | > 10 µM | 15 mL/min/kg | 16 µM | 14 mL/min/kg | 0.022 | 0.035 µM | 0.015 | > 10 µM | 0.002 µM | 40 mL/min/kg | 0.049 | > 10 µM | 37 µM·h | > 10 µM | 636 mL/min/kg | 2.1 | 37% | 75 mL/min/kg | 110 µg/mL (≈ 241 µM) | 7.3 µM | CLhep predicted [2]: 23 mL/min/kg; Papp A→B [3]: 20.4 ×10⁻⁶ cm/s; Vd [10]: 0.46 L/kg; CLhep predicted [12]: 38 mL/min/kg; half-life [16]: 0.9 h; efflux ratio [24]: 0.7; AUC [35]: 6 µM·h; IC50 [27]: 2.1 µM; Papp B→A [29]: 14 ×10⁻⁶ cm/s
O=C(NOCCO)c1oc2ccncc2c1Nc1ccc(I)cc1F | > 10 µM | – | > 10 µM | – | – | 0.12 µM | – | > 10 µM | 0.025 µM | – | – | > 10 µM | – | > 10 µM | – | 3.1 | – | – | – | > 10 µM | IC50 [36]: 0.012 µM
O=C(NOCCO)c1ccc2cnsc2c1Nc1ccc(I)cc1F | > 10 µM | – | 1.8 µM | – | – | 0.044 µM | – | 9 µM | – | – | – | > 10 µM | – | 9 µM | – | 3.1 | – | – | – | 1.3 µM | –
